Screening results as filed in PubChem BioAssay.
Most compounds without a hit are left out; they make up all but 2.9% or so of the library.
Tn7 DDE FP: disrupts Tn7 cyclic peptide binding to fibrin D-Dimer-E complex; P02675; FP displacement of FITC-Tn7 peptide from fibrin DD(E); 0% = median of compound wells per plate; inhibition, % at 8.3 µM; 0.13% of 370,000 active;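 active = inhibition above the mean of compounds falling within the control limits plus 3 SD of them, cut at about 14% in these data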;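 also: 0% = plate median of compound wells and 100% = 10 µM Aha-Tn7 peptide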
Target sequence (P02675 whole entry, looked up): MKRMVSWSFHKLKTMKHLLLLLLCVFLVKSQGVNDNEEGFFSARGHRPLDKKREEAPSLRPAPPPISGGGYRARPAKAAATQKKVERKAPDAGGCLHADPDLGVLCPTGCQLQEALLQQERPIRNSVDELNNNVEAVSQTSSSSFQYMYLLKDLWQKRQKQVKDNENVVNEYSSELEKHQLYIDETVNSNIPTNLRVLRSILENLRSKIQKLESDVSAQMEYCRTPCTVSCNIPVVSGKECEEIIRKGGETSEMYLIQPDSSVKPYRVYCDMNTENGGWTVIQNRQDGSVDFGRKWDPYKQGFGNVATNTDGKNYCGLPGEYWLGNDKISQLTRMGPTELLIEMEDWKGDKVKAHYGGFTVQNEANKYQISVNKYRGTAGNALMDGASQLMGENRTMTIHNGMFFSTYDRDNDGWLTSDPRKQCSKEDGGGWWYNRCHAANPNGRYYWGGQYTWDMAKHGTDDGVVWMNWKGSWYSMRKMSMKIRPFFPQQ
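Test system: human clot-derived fibrin DD(E) complex / Quantity: 2 µM final DD(E) protein / Incubation: 10 min plus 3 h, room temperature / Measured by: fluorescence polarization / Benchmarks: high control of 10 µM Aha-Tn7 peptide / Replicates: singlicate testing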
DDE Tn6 FP inh: disrupts Tn6 cyclic peptide binding to fibrin D-Dimer-E complex. P02675. Fibrin DD(E) TRITC-Tn6 fluorescence polarization displacement. inhibition, % at 8.3 µM. 0.21% of 370,000 active;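 active = inhibition above a per-campaign cutoff: mean of compounds within control limits plus 3 SD, cut at about 15% in these data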;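 also: 0% = median of all compound wells on the plate and 100% = blocking peptide control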
KLK7 zymogen act: activators of human kallikrein-7 zymogen. P49862. purified proKLK7, EDANS-DABCYL substrate fluorescence; 100% is mature enzyme control, 0% vehicle. activation, % at 7 µM. 0.9% of 370,000 active;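 active = activation above the mean of all tested compounds plus 3 SD, computed per campaign excluding outliers beyond control limits, cut at about 13% in these data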
CRFBP-R2 block: CRF-BP/CRF-R2 complex antagonism; HEK293 CRF-R2/CRF-BP, CRF-induced calcium fluorescence; inhibition, % at 11.8 µM; 0.59% of 350,000 active;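 active = inhibition of the ligand-induced calcium signal above about 50% at the single tested concentration, limit read from the data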
CendR NRP1 mod: modulators of CendR peptide binding to human neuropilin-1; O14786; 0.85% of 360,000 active; FAM-RPARPAR peptide binding to NRP-1, fluorescence polarization; inhibition, % at 25 µM;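 active = inhibition or corrected inhibition above about 18%, plus a signal ratio from 0.5 to 1.5, limit read from the data, passing the limit was not always enough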
CRFR2-BP ag: agonists of human CRF-binding protein/CRF-R2 receptor complex; 0.46% of 350,000 active; AID 588473; HEK293 CRF-R2/CRF-BP, calcium dye fluorescence (FLIPR); percent of saturating CRF peptide response; activation, % at 13.2 µM;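 active = activation of at least 50%, plus an integration ratio under a set limit after plate pattern correction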;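 also: plate controls were neutral control wells without compound for no effect and CRF at EC100 for full effect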
An asterisk follows results filed as active; . = not tested or not shown; ! = not confirmed by another sample.

SMILES	Tn7 DDE FP	DDE Tn6 FP inh	KLK7 zymogen act	CRFBP-R2 block	CendR NRP1 mod	CRFR2-BP ag
O=S(=O)(NCC1(N2CCOCC2)CCCCC1)c1ccc(Cl)cc1C(F)(F)F	-2	-6	0	-49	3	56*
COCCn1c(-c2ccc(OC)cc2)cnc1SCC(=O)Nc1cccc2ccccc12	-9	8	-1	21	26*	1
CC(=O)Nc1cccc(-c2cc(C(C)=O)c3n(c2=O)CCC3)c1	5	-5	0	.	.	.
Nc1nc(-c2ccc3c(c2)OCCO3)cs1	-2	-4	0	76*	-13	6
Cc1ccccc1Cn1nc(C)c(NC(=O)c2cc(-c3ccco3)on2)c1C	3	-1	-1	10	-11	-1
Cc1ccc(CNC(=O)c2ccc(N3CCC4(CC3)CC(c3cccc(Br)c3)=NO4)c(NC(=O)c3cccc(C)c3)c2)cc1	0	-3	0	-4	7	2
CCC(=O)N1CCc2cc(Br)c(S(=O)(=O)N3CCC(C(=O)NCCCOC(C)C)CC3)cc21	-4	6	0	.	.	.
COC1(OC)N=C(N)C2(C#N)C(c3cccc(Oc4ccccc4)c3)C12C#N (stereo not drawn)	2	-4	-1	-9	26*	0
COc1cccc(C(=O)Nc2cc(C(=O)NCc3ccc(C)cc3)ccc2N2CCC3(CC2)CC(c2cccc(Br)c2)=NO3)c1	-2	11	1	66*	-21	5
COC(=O)[C@]12C[C@H](CC(=O)N3CCN(C(=O)c4ccco4)CC3)C(=O)N(Cc3ccco3)C1=C[C@H](C(C)(C)C)O[C@@H]2C	-4	4	0	.	.	.
O=C1S/C(=C\c2ccc(N3CCOCC3)o2)C(=O)N1Cc1ccc(F)cc1	.	.	.	-9	-122	32
O=S1(=O)c2ccc(Br)cc2OC[C@H](Cc2ccccc2)N1Cc1cn(Cc2ccc(C(F)(F)F)cc2)nn1	-2	-2	0	.	.	.
Cc1cccc2cc(C#N)c(SCc3nnc(-c4ccccc4[N+](=O)[O-])o3)nc12	4	0	0	29	32*	0
CCC1=C(OC(=O)N(CC)CC)N2C(=O)OC(=NCC3CC3)[C@]2(Cc2ccccc2)[C@H]2C1=CC[C@H]1C(=O)N(C)C(=O)[C@H]12	-6	1	0	3	26*	-1
CCCCOc1ccc(C(=O)NC2CCCCN(Cc3cccc(C(F)(F)F)c3)C2=O)cc1 (stereo not drawn)	2	-4	0	.	.	.
CN(CCc1ccccn1)C(=O)Cn1nc(-c2ccccc2)ccc1=O	-3	10	0	.	.	.
COC(=O)[C@]12C[C@H](CC(=O)N3CCSCC3)C(=O)N(Cc3ccco3)C1=C[C@H](C(C)C)O[C@@H]2C1CC1	1	-3	0	.	.	.
Nc1nnc(SCc2cc3c(cc2Cl)OCO3)s1	6	-7	0	59*	-9	-3
O=S1(=O)c2c(cccc2N2CC[C@@H](O)C2)O[C@H]2CCN1C2	3	-5	1	.	.	.
C[C@H](O)[C@@H]1C(=O)N2CCc3c([nH]c4ccccc34)[C@@H]2C[C@@H]1N(C)C(=O)Nc1cccc2ccccc12	-3	-3	9	.	9	.
COc1ccccc1N1CCN(C2CCCN(C(=O)Cn3cccn3)C2)CC1 (stereo not drawn)	6	-7	-1	9	24*	-1
CCOC(=O)NNC(=O)c1[nH]c2ccc(Br)cc2c1-c1ccccc1	-1	-3	0	57*	10	0
Cc1nc(N2CCCCC2C)c2nnn(Cc3ccccc3)c2n1 (stereo not drawn)	8	-7	1	.	.	.
CC(C)Cn1cnc2c(SCc3ccccc3)nc(N)nc21	0	1	0	68*	-9	2
O=C(c1ccc(Cl)c(S(=O)(=O)N2CCCC2)c1)N1CCN(c2ccccc2)CC1	-4	-3	0	-7	37*	0
SMILES	Tn7 DDE FP	DDE Tn6 FP inh	KLK7 zymogen act	CRFBP-R2 block	CendR NRP1 mod	CRFR2-BP ag
COc1ccc(/C=N/N2C(=O)CN(C(=O)c3ccccc3)C2c2ccc(OC)cc2)cc1 (stereo not drawn)	-6	2	0	-17	1	0
COC(=O)[C@]12C[C@H](CC(=O)NCc3ccc(OC)c(OC)c3)C(=O)N(Cc3ccc(Cl)cc3Cl)C1=C[C@H](COCc1ccccc1)O[C@@H]2C	-4	-7	1	.	.	.
CSc1ccccc1NC(=O)CSc1n[nH]c(C)c1[N+](=O)[O-]	2	5	0	6	27*	0
COc1ccc(C2NCCc3cc(OC)c(OC)cc32)cc1OC (stereo not drawn)	-1	5	3	15	8	-1
CCC(CO)Nc1cccc2c1S(=O)(=O)N(Cc1cn(Cc3ccc(Cl)cc3)nn1)Cc1ccccc1O2 (stereo not drawn)	-5	5	0	.	.	.
Cc1ccc(-c2cc(C(=O)O)c3cc(Br)ccc3n2)o1	-5	-3	7	10	-20	0
COc1cc2c(-c3ccccc3O)nc3c(c(C)nn3-c3ccccc3)c2cc1OC	0	-1	-2	9	33*	-1
CCCCN1C(=O)/C(=C/C=C2/CC(C)(C)CN2C)SC1=S	-40	5	-1	-268	131	196*
O=C(CCN1CCCC1=O)NC1CCCc2c1cnn2-c1ccccc1F (stereo not drawn)	8	3	0	54*	3	21
CCOC(=O)C1=C(CCc2ccccc2)NC(=O)NC1c1cccc([N+](=O)[O-])c1 (stereo not drawn)	2	0	0	58*	5	1
CC(=O)c1ccc2noc(-c3ccc(F)cc3)c2c1	8	5	2	-12	37*	10
Cc1c(C)c2c(OCC(=O)N3CCC(C(=O)O)CC3)cc3c(c2oc1=O)CCC(C)(C)O3	.	.	.	2	2	-1
N#C/C(=C\c1ccccc1[N+](=O)[O-])C(=O)NC1CCCCC1	13	2	1	-161	6	100*
CCN1CCN(CC(=O)Nc2cccc(C)c2C)C(=O)C1=O	2	4	-1	2	21*	1
CN(CCOC(=O)c1cc2ccccc2o1)C1CN(Cc2cn(Cc3cccc(F)c3)nn2)S(=O)(=O)C1 (stereo not drawn)	2	3	0	.	.	.
O=C(CNS(=O)(=O)c1ccc([N+](=O)[O-])cc1)N/N=C\c1ccc(O)cc1	4	-6	-1	-26	3	65*
N#CC(C#N)=C1NC2(CCCCC2)Cc2ccccc21	-2	8	0	-3	-11	-5
CC1(C)CC(=O)c2cnc(N3CCc4ccccc43)nc2C1	1	-2	0	-12	28*	-1
CCOC(=O)c1ccc(N=c2sc(C(=O)OC)cc(=O)n2CCCN2CCOCC2)cc1	4	1	1	57*!	9	-2
COc1cccc(C2C3(C#N)C(N)=NC(OC)(OC)C23C#N)c1 (stereo not drawn)	0	1	-1	-7	8	0
CC(=O)Nc1cc(C(N)=O)c(Cl)cc1Cl	4	-3	0	72*	7	-1
CCCCN(CCCC)c1ncnc2nc[nH]c12	3	-2	0	15	22*	0
N#Cc1c(-c2ccco2)cc(C2CC2)nc1N	4	3	-5	15	-35	-3
